# Compounds with a hit are over-represented: about 2.6% of the library has one in this group of screens.
# ABCB6 inh 2: ABCB6 transporter inhibitors, primary screen, K562-ABCB6 cells, flow cytometry, MLPCN library | ATP-binding cassette sub-family B member 6 (Homo sapiens), Q9NP58 | K562-ABCB6 porphyrin accumulation, 1 h; active compounds read low | fluorescence ratio to DMSO, % at 10 µM | 0.19% of 360,000 active | AID 602162, 2011;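 active means fluorescence ratio to DMSO below 75%, the collection mean minus 3 SD; inconclusive means too few cells collected in the well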;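 further: signal is porphyrin accumulated inside mitochondria; 100% equals median channel fluorescence of DMSO control wells; lower ratio means ABCB6 inhibition with less porphyrin fluorescence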
# MC4R antagonist: MC4R antagonists of cAMP signaling, primary screen, cell-based, TR-FRET, antagonist arm of biased-ligand search | Melanocortin receptor 4 (Homo sapiens), P32245 | inhibition, % at 6.5 µM | MC4R-expressing cells, MTII-stimulated cAMP, LANCE TR-FRET | 0.48% of 360,000 active | AID 540295, 2011;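 active means inhibition above its plate's cutoff, the mean of tested wells on that plate plus 3 SD, cut at about 29% in these data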;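 further: 0% = Melanotan II alone and 100% = Melanotan II plus saturating MCL0020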
# Target sequence (P32245 whole entry, looked up): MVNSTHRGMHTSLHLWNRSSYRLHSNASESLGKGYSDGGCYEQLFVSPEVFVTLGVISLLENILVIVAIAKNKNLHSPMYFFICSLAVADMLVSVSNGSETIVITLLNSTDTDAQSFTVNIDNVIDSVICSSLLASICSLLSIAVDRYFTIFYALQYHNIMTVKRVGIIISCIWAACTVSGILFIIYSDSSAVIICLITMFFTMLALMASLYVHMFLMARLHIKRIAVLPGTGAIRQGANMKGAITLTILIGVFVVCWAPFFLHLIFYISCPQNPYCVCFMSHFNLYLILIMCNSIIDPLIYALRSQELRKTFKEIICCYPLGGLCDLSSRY
#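 Material: U2OS-MC4R stable cell line | Reagent: Melanotan II challenge after compound preincubation | Doses: One concentration, 6.5 µM nominal | Incubation: 30-min compound preincubation, 1-h Melanotan II challenge, 1-h detection, room temperature | Signal: TR-FRET cAMP assay | Replicates: One well per compound, no replicates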
# hiPSC survival: enhancers of single-cell hiPSC survival, primary screen, ATPlite luminescence. survival enhancement, % at 20 µM. 0.044% of 360,000 active. 100% = ROCK inhibitor wells, 0% = DMSO; in the data active means survival enhancement above about 18%;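 further: cells exposed to compounds for 16 hours before the ATP read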
# Tb MetRS inh: T. brucei MetRS inhibitors, primary screen, biochemical, luminescence; 0.4% of 360,000 active; AID 624268, 2012; purified T. brucei MetRS, ATP depletion, Kinase-Glo luminescence; inhibition, % at 11.9 µM; methionyl-tRNA synthetase (Trypanosoma brucei brucei);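 active means inhibition above a per-plate cutoff of the control wells' mean inhibition plus 3 SD, cut at about 5.5% in these data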;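 further: 0% = DMSO wells median and 100% = median of wells with control inhibitor compound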
#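 Material – parasite MetRS enzyme · Medium – HEPES-MgCl2-KCl buffer plus DTT, spermine, BSA, pyrophosphatase · Reagent – ATP, methionine and E. coli bulk tRNA substrates · Times – 15 min enzyme-compound preincubation, 2 h reaction, 10 min detection, 25 °C · Measured by – luminescence of leftover ATP · Evaluation – percent inhibition relative to median high and low control wells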
# Exocytosis inh: LAMP-1 surface exposure blockers, TALL-104 cells – cell-based, flow cytometry, MLPCN library, primary screen | 0.66% of 360,000 active | inhibition, % at 10 µM | TALL-104 LAMP-1 surface exposure; cells stimulated with thapsigargin and PMA | AID 651702, 2012;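 active means inhibition above about 55%, limit read from the data; inconclusive means no clear call, values can overlap the other calls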
# MC4R ag barr: MC4R agonists recruiting beta-arrestin, primary screen, cell-based, luminescence, agonist arm of biased-ligand search | Melanocortin receptor 4 (Homo sapiens), P32245 | U2OS MC4R beta-arrestin complementation; percent of melanotan II response, DMSO zero | activation, % at 8.9 µM | 0.98% of 360,000 active | AID 540308, 2011;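 active means activation above a per-plate cutoff, the mean activation of sample wells on that plate plus 3 SD, cut at about 8% in these data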
# U2OS cAMP counter: nonselective cAMP signaling inhibitors, parental cells, counter-screen for MC4R biased antagonist project, cell-based, TR-FRET, U2OS, forskolin, triplicate. LANCE TR-FRET. 26% of 1,600 active. AID 602193, 2012. inhibition, % at 6.5 µM. shares compounds with MC4R antagonist;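 active means mean inhibition over triplicates above the low-control well mean plus 3 SD, set per campaign, cut at about 13% in these data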;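 further: signal is single emission at 671 nm which falls as cellular cAMP rises; 0% = forskolin-stimulated wells and 100% = buffer without forskolin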
# MC4R antag conf: MC4R cAMP antagonists, retest, confirmation, cell-based, TR-FRET; 27% of 1,600 active; inhibition, % at 6.5 µM; MC4R-expressing cells, MTII-stimulated cAMP; AID 602195, 2012; shares compounds with MC4R antagonist; in the data active means inhibition above about 29%;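 further: 0% = agonist stimulated wells alone and 100% = agonist stimulated wells plus saturating reference antagonist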
# * marks the source's active call; other numbers are inactive results; ? = inconclusive; / = no result given.
SMILES,ABCB6 inh 2,MC4R antagonist,hiPSC survival,Tb MetRS inh,Exocytosis inh,MC4R ag barr,U2OS cAMP counter,MC4R antag conf
COC(=O)c1c(NC(=O)/C=C/C(=O)O)sc(C)c1-c1ccc(C(C)C)cc1,99,33*,0,0,1,0,1,-10
CC(C)(C)OC(=O)[C@H](Cc1ccccc1)NC(=O)c1[nH]cnc1C(=O)Nc1ccccc1F,95,14,2,-1,4,-1,/,/
Cn1c(=O)c2c(nc(Sc3n[nH]c(N)n3)n2Cc2ccccc2Cl)n(C)c1=O,102,29*,8,-1,-3,1,0,-4
O=C(O)c1cc(-c2ccc(Cl)s2)nc2ccccc12,105,34*,0,0,-3,1,12,28
COc1ccc(NC(=O)CCC(=O)NCCO)cc1,95,37*,1,0,-2,0,1,-7
COc1nc(OC)nc(Oc2ccc([N+](=O)[O-])cc2Cl)n1,102,4,0,1,-5,-3,/,/
CC(C)=CC(=O)N1CCC(n2nccc2NC(=O)CCc2ccccc2)CC1,102,35*,0,0,-8,3,4,6
CCN(CC)C(=O)C(=O)Nc1ccc(Oc2ccccc2)cc1,99,33*,0,0,1,1,0,-11
CCN(Cc1ccncc1)C(=O)c1cccc(S(=O)(=O)N2CCCCC2)c1,97,0,-1,0,-3,-2,/,/
Cc1ccccc1NC(=O)CN1C(=O)NC2(CCc3ccccc32)C1=O (stereo unspecified),100,6,2,0,18,-1,/,/
Cc1cccc(C)c1N(CC(=O)N/N=C/c1cc(Br)c(C)o1)S(C)(=O)=O,105,2,-2,-1,-5,3,/,/
c1ccc(CNc2nc(-c3cccnc3)nc3ccccc23)cc1,96,0,-1,0,8,-1,/,/
Oc1ccc(N=Nc2ccc3c(c2)OCCO3)c2ncccc12,97,-4,-1,-1,6,-3,/,/
CCNC(=O)Cn1cc(C(F)(F)F)cc(Cl)c1=O,91,30*,1,0,-2,-2,-1,-2
O=C(/C=C/c1ccc(-c2ccccc2[N+](=O)[O-])o1)c1ccccc1,106,30*,-1,1,-2,0,1,4
O=C(Nc1cccc(C(=O)N2CCN(c3ccc(F)cc3)CC2)c1)c1ccccc1,101,1,0,0,-1,-2,/,/
Cc1nc2nc(SCC(=O)NCCCN3CCCC3)nn2c(C)c1Cc1ccccc1Cl,94,5,0,0,0,-2,/,/
O=C(CNS(=O)(=O)c1ccc(Br)cc1)NCc1ccncc1,101,-10,0,0,4,0,/,/
C/C(=N/Nc1ccccc1[N+](=O)[O-])c1ccc([N+](=O)[O-])cc1,119,-3,2,0,-16,-1,/,/
Cc1ccc(NC(=O)c2ccco2)nc1,99,6,1,-1,7,-1,/,/
CNC(=O)C(C)c1ncc(C(F)(F)F)cc1Cl (stereo unspecified),101,31*,1,0,-5,1,1,-8
COC(=O)c1ccc2c(=O)[nH]c(COC(=O)c3c(-c4ccccc4Cl)noc3C)nc2c1,100,29*,0,0,0,2,-1,5
COc1ccc(C(=O)/C=C/C(=O)N(Cc2ccccc2OC)C(C(=O)NC2CCCCC2)c2ccncc2)c(O)c1 (stereo unspecified),95,15,0,-1,?,4,/,/
C#CC(=O)N(c1ccc(OC)c(OC)c1)C(C(=O)NC1CCCC1)c1cccs1 (stereo unspecified),55*,62*,-3,-1,45,10*,-36,63*
CCOC(=O)c1ccsc1NC(=O)c1ccco1,99,5,0,0,2,-2,/,/
SMILES,ABCB6 inh 2,MC4R antagonist,hiPSC survival,Tb MetRS inh,Exocytosis inh,MC4R ag barr,U2OS cAMP counter,MC4R antag conf
Cc1nc(N2CCC(C)CC2)c2c(C)c(C(=O)Nc3ccc(C)c(F)c3)sc2n1,87,12,-2,0,-5,2,/,/
O=C(CNC(=O)c1ccc(Br)cc1)NCC(=O)OCC(=O)c1ccccc1,100,42*,0,0,16,-1,14*,10
Cc1noc(C)c1COC(=O)c1cnc(Cl)c(Cl)c1,98,30*,1,-1,-1,-3,13,33*
O=C(CNc1ccc(F)cc1)N/N=C1\CCCc2ccccc21,97,30*,-1,0,9,-1,1,6
COC(=O)[C@H](Cc1ccccc1)NC(=O)NCCc1ccc(F)cc1,89,29*,0,0,34,-1,32*,35*
O=C(Nc1nccs1)c1cc2cc(Cl)ccc2oc1=O,98,33*,0,0,7,2,0,1
CCOC(=O)N1CCN(C(=S)NC(=O)/C=C/c2ccc(C)cc2)CC1,95,-7,0,0,-12,-4,/,/
Cc1cc(-c2ccc(S(=O)(=O)N3CCN(C)CC3)s2)on1,102,4,0,0,-1,-3,/,/
CCOCc1c(C(=O)NC2=Nc3ccccc3NC(CC)=C2C(=O)OCC)oc2ccccc12,88,38*,-3,0,1,6,25*,17
COc1ccc2[nH]c(=O)c(CN(CC3CCCO3)C(=O)Nc3ccc(F)cc3)cc2c1 (stereo unspecified),102,8,7,0,-1,1,/,/
CCOC(=O)C(C)(C)N(Cc1ccc(C)cc1)S(=O)(=O)c1ccc(Cl)c([N+](=O)[O-])c1,92,31*,-3,-1,46,2,20*,52*

# Source: PubChem BioAssay
